Results taken from ChEMBL document CHEMBL1146826, “A novel Pd-catalyzed cyclization reaction of ureas for the synthesis of dihydroquinazolinone p38 kinase inhibitors” (Bioorg Med Chem Lett, 2004).
pIC50: −log10 of the molar value.

Key:
[1] = biological target: Mitogen-activated protein kinase 14 (Mus musculus, UniProt P47811); assay: Inhibition of murine Mitogen-activated protein kinase p38 alpha
Summary of the method: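 Phosphorylated His-tagged murine p38α MAP kinase (10 ng/well) assayed with immobilized GST-ATF-2 as substrate.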

PBMC = assay: Effect on LPS stimulated TNF-alpha release from hPBMCs; format: functional, cell-based; settings: Homo sapiens
Summary of the method: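 Human peripheral blood mononuclear cells incubated with inhibitor, then stimulated with LPS/IFNγ for 3 h; TNFα in supernatants quantified by ELISA.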

Mus musculus = assay: Compound was tested for the inhibition of TNF-alpha release after LPS stimulation in mice at a dose of 30 mg/kg, po; format: functional
Summary of the method: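 Mice given compound orally at 30 mg/kg; 1 h after dosing, LPS (20 mg/kg) injected iv. One hour later blood collected and TNFα measured by mouse-specific ELISA.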

Chain of Mitogen-activated protein kinase 14 (P47811 whole entry): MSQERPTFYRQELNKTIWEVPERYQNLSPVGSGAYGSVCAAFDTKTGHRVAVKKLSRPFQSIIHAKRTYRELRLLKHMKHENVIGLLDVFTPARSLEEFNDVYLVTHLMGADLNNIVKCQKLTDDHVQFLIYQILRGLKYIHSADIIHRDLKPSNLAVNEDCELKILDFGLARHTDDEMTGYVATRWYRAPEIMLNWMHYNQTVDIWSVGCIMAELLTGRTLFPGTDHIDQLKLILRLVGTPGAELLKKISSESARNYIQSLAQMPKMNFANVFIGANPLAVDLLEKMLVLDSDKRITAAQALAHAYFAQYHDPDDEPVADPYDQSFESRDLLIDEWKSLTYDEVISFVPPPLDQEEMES

SMILES	pIC50 [1]	pIC50 (PBMC)	inhibition in vivo at 30 mg/kg (Mus musculus)
O=C1NCc2cc(NS(=O)(=O)c3ccccc3Cl)ccc2N1c1c(Cl)cccc1Cl	6.74	6.29	
O=C1NCc2cc(Nc3ccc(F)cc3F)ccc2N1c1c(Cl)cccc1Cl	6.42	6.54	
O=C1NCc2cc(NS(=O)(=O)c3ccc(F)c(Cl)c3)ccc2N1c1c(Cl)cccc1Cl	7.47	7.08	
Cc1ccc(S(=O)(=O)Nc2ccc3c(c2)CNC(=O)N3c2c(Cl)cccc2Cl)cc1	5.74	< 5.00	
CN(c1ccc2c(c1)CNC(=O)N2c1c(Cl)cccc1Cl)S(=O)(=O)c1cc(Cl)ccc1Cl	6.11	5.92	
O=C1NCc2cc(Sc3ccc(F)cc3F)ccc2N1c1c(Cl)cccc1Cl	6.33	6.02	
O=C(Nc1ccc2c(c1)CNC(=O)N2c1c(Cl)cccc1Cl)c1ccccc1	5.07	5.00	
O=C1NCc2cc(NS(=O)(=O)c3ccccc3)ccc2N1c1c(Cl)cccc1Cl	7.28	6.85	
O=C1NCc2cc(NS(=O)(=O)c3cc(Cl)ccc3O)ccc2N1c1c(Cl)cccc1Cl	6.24		
O=C1NCc2cc(NCc3ccccc3)ccc2N1c1c(Cl)cccc1Cl	6.82	5.92	
O=C1NCc2cc(NS(=O)(=O)c3cc(Cl)ccc3Cl)ccc2N1c1c(Cl)cccc1Cl	7.00	6.41	
O=C1NCc2ccccc2N1c1c(Cl)cccc1Cl	4.93		
COc1cc2c(-c3ccccc3)nc(=O)n(C(C)C)c2cc1N1CCOCC1	4.85		
Cc1cc(OCCCN2CCOCC2)cc(C)c1N1C(=O)NCc2cc(NS(=O)(=O)c3ccc(F)c(Cl)c3)ccc21			42%
